RGS4 inh = inhibitors of human RGS4; HEK293 M3R/RGS4 inducible, Fluo-4 calcium flux; stronger effect = higher value; triggered by carbachol at its EC20; B-score at 10 µM; 310,000 tested, 0.45% active; P49798; AID 463165;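 active = B-score, a plate-corrected calcium signal, over three deviations above library mean, with baseline fluorescence within five deviations of library mean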;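 also: RGS4 expression induced by doxycycline in cells with stable M3 receptor; B-score is computed from the integrated fluorescence ratio over baseline after carbachol; higher B-score means a larger calcium signal and so more RGS4 inhibition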
Target sequence (P49798 whole entry, looked up): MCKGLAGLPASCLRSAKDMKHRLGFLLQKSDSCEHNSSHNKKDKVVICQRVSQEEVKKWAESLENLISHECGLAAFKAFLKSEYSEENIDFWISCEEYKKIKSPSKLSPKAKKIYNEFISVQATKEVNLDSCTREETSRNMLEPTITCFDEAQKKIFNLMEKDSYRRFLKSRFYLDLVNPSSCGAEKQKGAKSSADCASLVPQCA
MrgX1 agonist = agonists of human MrgX1 receptor; Q96LB2; MrgX1-HEK293 cells, Fluo-4 calcium fluorescence, agonist mode; stronger effect = higher value; B-score at 10 µM; 310,000 tested, 0.44% active; AID 588627;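 active = calcium response B-score plate-corrected fluorescence ratio at least 3 library SD, with starting fluorescence B-score inside 5 SD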
Target sequence (Q96LB2 whole entry, looked up): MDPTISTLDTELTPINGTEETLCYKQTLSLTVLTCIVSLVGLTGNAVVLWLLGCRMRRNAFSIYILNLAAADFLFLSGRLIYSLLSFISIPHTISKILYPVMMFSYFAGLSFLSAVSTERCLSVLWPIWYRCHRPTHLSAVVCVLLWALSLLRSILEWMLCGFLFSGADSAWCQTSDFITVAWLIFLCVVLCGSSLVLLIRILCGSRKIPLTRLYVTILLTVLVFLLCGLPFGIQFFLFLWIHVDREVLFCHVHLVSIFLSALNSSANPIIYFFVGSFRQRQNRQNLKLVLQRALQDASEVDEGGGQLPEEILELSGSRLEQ
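Test system: HEK293 cells stably expressing human MrgX1 receptor; Input: fifteen thousand cells per well; Dosing: compound delivered in addition one of three; Schedule: overnight seeding, then 1 h dark dye loading; Technique: Fluo-4 NW calcium fluorescence; Measure: B-scored fluorescence response ratio; Controls: positive and negative controls per plate.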
MrgX1 PAM = allosterically activates human MrgX1 receptor signaling; Q96LB2; MrgX1-HEK293, Fluo-4 calcium flux, FDSS; stronger effect = higher value; B-score at 10 µM; 310,000 tested, 0.63% active; AID 588675;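 active = plate-corrected calcium response at least 3 library SD above typical, normal starting fluorescence, not activating the receptor alone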;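 also: compound read alongside a low EC10 to EC30 dose of BAM8-22 agonist; peak minus trough fluorescence over baseline measured at the second addition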
MrgX1 antagonist = antagonists of human MrgX1 receptor; Q96LB2; MRGX1-HEK293 calcium flux, Fluo-4, BAM8-22 antagonism; stronger effect = lower value; B-score at 10 µM; 310,000 tested, 1.3% active; AID 588676;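 active = calcium-response B-score plate-corrected more than 3 library SD below zero, starting fluorescence within 5 deviations, no agonist response on first addition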;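 also: peak minus trough fluorescence over baseline after final BAM8-22 challenge near maximal dose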
RGS4 pot = RGS4 potentiation or activation. B-score at 10 µM. 310,000 tested, 0.92% active. AID 463111. HEK293 M3R/inducible RGS4, carbachol calcium flux Fluo4; stronger effect = lower value;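 active = B-score of the integrated calcium signal more than 4 SD below the library mean, with starting fluorescence not abnormally high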;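 also: negative B-score means reduced calcium response which marks RGS4 activation or potentiation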
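Assay system: Inducible-RGS4 HEK293 cells carrying M3 receptor | Schedule: Compound preincubation 20 min at room temperature before agonist | Signal: Kinetic calcium fluorescence imaging with Fluo4-AM dye, 2 µM | Read-out basis: B score from integrated fluorescence ratio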
RGS4 act valid = confirmation of RGS4 activators. shares compounds with RGS4 pot. HEK293 M3R/RGS4 inducible, carbachol calcium flux Fluo4. inhibition, % at 10 µM. 1,100 tested, 89% active. AID 602282;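 active = inhibition above 3 SD of the buffer control wells, cut at about 41% in these data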;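 also: signal is the integrated peak-minus-minimum Fluo4 fluorescence over baseline ratio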
M3R Ca counter = RGS4 activator counter-screen hit in non-induced cells; shares compounds with RGS4 pot; HEK293 M3R non-induced RGS4, Fluo4 calcium flux; after carbachol challenge at its EC90; inhibition, % at 10 µM; 1,100 tested, 82% active; AID 602283;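 active = inhibition exceeding 3 SD of buffer-only control wells, cut at about 26% in these data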;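 also: percent drop in integrated peak-minus-baseline over baseline Fluo4 ratio after carbachol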
Numbers without * were called inactive; i = inactive; nt = not tested or not shown. Hits are enriched below; roughly 3.5% of the tested compounds scored in any of these assays.

SMILES	RGS4 inh	MrgX1 agonist	MrgX1 PAM	MrgX1 antagonist	RGS4 pot	RGS4 act valid	M3R Ca counter
CCn1c(C)c(C)c2cc(C(=O)Nc3cccc(Cl)c3)ccc21	i	i	i	i	-7.74*	61.0*	0.0
CCCc1c(C)nc(N2CCN(c3ccccc3F)CC2)[nH]c1=O	i	i	i	i	i	nt	nt
O=C(O)CN1C(=O)CC(c2ccccc2)CC1=O	i	i	i	i	i	nt	nt
O=C(Nc1cccc(OCC(=O)N2CCOCC2)c1)c1ccc(C(F)(F)F)cc1	i	i	i	i	i	nt	nt
CCNCc1ccc(OCc2cccs2)c(OCC)c1	i	i	i	i	-8.91*	62.0*	0.0
CCN(CC)CCNC(=O)c1ccc(NC(=O)c2c(C)nn(-c3ccc(F)cc3)c2Cl)cc1	i	i	i	i	-9.81*	92.5*	87.8*
COc1ccc(S(=O)(=O)N(C)C)cc1NC(=O)[C@H](Cc1ccccc1)N1C(=O)c2ccccc2C1=O	i	i	i	i	-9.45*	93.0*	57.8*
O=c1/c(=C/c2cccc3ccccc23)sc2ncnn12	i	i	i	i	i	nt	nt
CC1CCN(S(=O)(=O)c2ccc3nc(N4CCN(c5ccccc5)CC4)ccc3c2)CC1	i	i	i	i	i	nt	nt
CC(=O)c1cccc(CN2CCCC(C(=O)c3ccc4c(c3)OCO4)C2)c1 (stereo unspecified)	i	i	i	i	-8.3*	74.0*	26.3*
O=C1c2oc3ccccc3c(=O)c2C(c2cccc(O)c2)N1CCCN1CCOCC1 (stereo unspecified)	i	i	i	i	-8.93*	85.0*	36.8*
O=C(c1ccc2nc(-c3ccco3)c(-c3ccco3)nc2c1)N1CCN(c2ccccc2)CC1	i	i	i	i	-12.7*	91.5*	46.3*
Cc1nn(-c2ccc(F)cc2)c(C)c1CN1CCN(CCC(C)C)C(CCO)C1 (stereo unspecified)	i	i	i	i	i	nt	nt
CSc1nc2ccccc2n1Cc1c(Cl)cccc1Cl	i	i	i	i	-8.41*	95.0*	86.3*
CCc1nc2ccccc2n1CCc1ccccc1	i	i	i	i	i	nt	nt
CCCc1ncc(C(O)(c2ccccc2)c2ccc(C)cc2)n1C (stereo unspecified)	i	i	i	i	-7.9*	92.5*	62.8*
Cc1cc(C)c(S(=O)(=O)Nc2ccc3c(c2)CCC3)c(C)c1	i	i	i	i	-10.1*	91.5*	73.8*
CN(CC(=O)NC1CCN(Cc2ccccc2)CC1)S(=O)(=O)c1ccc2c(c1)c(=O)n(C)c(=O)n2C	i	i	i	i	-9.39*	75.5*	47.3*
Cc1cccc(C)c1OCC(O)CNC(C)c1ccccc1 (stereo unspecified)	i	i	i	i	i	nt	nt
COc1ccccc1CNC(=O)C(C)n1nc(C)n2c(cc3occc32)c1=O (stereo unspecified)	i	i	i	i	i	nt	nt
CN(CCOC(=O)C1c2ccccc2Oc2ccccc21)C(C)(C)C	i	i	i	i	-7.88*	93.0*	96.3*
CCCC1Oc2ccccc2C(=O)N(CC(=O)c2ccc3c(c2)OCCO3)C1=O (stereo unspecified)	i	i	i	i	-9.02*	58.5*	0.0
Cc1cc(/C=C(/C#N)c2nc3ccccc3[nH]2)c(C)n1-c1cc(C(=O)O)cc(C(=O)O)c1	i	nt	nt	nt	-7.92*	52.5*	44.3*
COc1ccc(C2(C)NC(=O)N(CC(=O)NCc3ccccc3F)C2=O)cc1 (stereo unspecified)	i	i	i	i	i	nt	nt
CCOC(=O)N1CCc2c(sc3c2c(=O)n(-c2ccc(CC)cc2)c(=O)n3CC(=O)NCC2CCCO2)C1 (stereo unspecified)	i	i	i	i	i	nt	nt
SMILES	RGS4 inh	MrgX1 agonist	MrgX1 PAM	MrgX1 antagonist	RGS4 pot	RGS4 act valid	M3R Ca counter
Cc1nc(N2CCN(c3ccccc3O)CC2)c2c(-c3ccccc3)csc2n1	i	i	i	i	-11.3*	89.5*	33.8*
CC(Sc1nnc(-c2cccs2)n1N)C(=O)NCC1CCCO1 (stereo unspecified)	i	i	i	i	i	nt	nt
Cc1ccc(C)c(N2CCN(C(=O)c3ccc(CS(=O)(=O)c4ccccc4C)o3)CC2)c1	i	i	i	i	-8.76*	88.5*	65.8*
CCC1=Nc2cc(C(=O)NCCCN3CCN(C)CC3)ccc2Sc2ccccc21	i	i	i	i	i	nt	nt
COc1ccc(C(=O)c2cnc3ccccc3c2-c2ccccc2)cc1	i	i	i	i	-8.56*	85.5*	66.3*
CCOC(=O)c1sc2cc([N+](=O)[O-])cc(SCC(=O)OC)c2c1N	i	i	i	-5.72*	i	nt	nt
COc1cc(NC(=O)c2cc3ccccc3cc2OC)ccc1NC(=O)c1cccs1	i	i	i	i	-9.13*	75.5*	0.0
CCOC(=O)c1nnn(-c2nonc2-n2cccc2)c1CN1CCC(C)CC1	i	i	i	i	-8.02*	71.5*	0.0
CC(C)NS(=O)(=O)c1ccc(NC(=O)C(C)Oc2ccc(C(=O)c3ccccc3)cc2)cc1 (stereo unspecified)	i	i	i	-8.57*	-7.66*	69.5*	74.3*
COc1ccc(CN2CCc3ccc(NC(=O)CCc4ccccc4OC)cc3C2)c(O)c1	i	i	i	i	-9.28*	90.5*	71.3*
OC(C#CCCN1CCCCC1)(c1ccccc1)C1CCCCC1 (stereo unspecified)	i	i	i	i	-8.97*	91.5*	95.8*
CN1CCN(C(=O)c2cnn(-c3ccccc3)c2NC(=O)c2ccc(Br)cc2)CC1	i	i	i	i	i	nt	nt
Cc1ccc(-c2csc(=Nc3cccnc3)n2CCCn2ccnc2)cc1C	i	i	i	i	-8.81*	92.0*	93.3*
O=C(Nc1cccc(-c2nc3ccccc3s2)c1)c1cccs1	i	i	i	i	-8.1*	92.0*	67.3*
CC(OC(=O)CNC(=O)c1ccc(Cl)c(Cl)c1)C(=O)N1CCOCC1 (stereo unspecified)	i	i	i	i	i	nt	nt
Cc1ccc(C)c(NC(=O)C(NCC(C)(C)N2CCOCC2)c2ccccc2)c1 (stereo unspecified)	i	i	i	i	-10.3*	92.0*	94.8*
CC(C)(C)S(=O)(=O)c1ccsc1C(=O)O	i	i	i	i	-15.9*	0.0	0.0
COc1cccc(CNC(=O)CCC2CCCN(c3cc(C)nc(N4CCCC4)n3)C2)c1 (stereo unspecified)	i	i	i	i	-11.7*	92.5*	93.8*
CC(/C=N/n1c(-c2n[nH]c3c2CCC3)n[nH]c1=S)=C\c1ccco1	i	i	i	i	-9.02*	93.0*	89.8*

High-throughput results deposited in PubChem by Johns Hopkins Ion Channel Center.
